How the values were obtained:
Rattus norvegicus [1] = experiment: The compound at 1 uM was tested in vivo for inhibitory effect on 48-h homologous passive cutaneous anaphylaxis (PCA) in rats administered perorally; assay type: functional; details: in the assay text read “at 1 mg/kg” for “at 1 uM”
Procedure, shortened: (§1)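 Male Wistar rats, three per group, received intradermal anti-ovalbumin rat IgE serum (0.05 mL, 1:8 in saline) at two dorsal sites. After 48 h they were challenged iv with 1 mg ovalbumin plus 5 mg Evans blue. Compound was given orally 1 h before challenge. […] ED50 came from responders (>50% inhibition).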

Histamine H1 receptor [2] = biological target: T1, Histamine H1 receptor (Cavia porcellus, UniProt P31389); experiment: Binding affinity for histamine H1 receptor from guinea pig cerebellum, using [3H]pyrilamine as radioligand at 0.1 uM; assay type: tissue-based
Procedure, shortened: (§2)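 Male Hartley guinea-pig cerebellum membranes (washed twice, 35000–35500g) in 50 mM Na/K phosphate, pH 7.5. Tissue (10 mg wet weight) was incubated with 3.8 nM [3H]pyrilamine and 0.1 μM drug for 30 min at 25 °C. Nonspecific binding was set with 1 μM astemizole. Bound ligand was collected by GF/C filtration with three ice-cold washes and counted by liquid scintillation.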

Rattus norvegicus [3] = experiment: The compound was tested in vivo for inhibitory effect on 48-h homologous passive cutaneous anaphylaxis (PCA) in rats administered perorally; assay type: functional; details: po; procedure, shortened: as §1
Cavia porcellus = experiment: The compound was tested in vivo for the inhibition of IgG1-mediated bronchoconstriction in guinea pig at 0.03 mg/kg administered perorally; assay type: functional; details: route oral; for ED50: read-out: ID50 (the source's name)
Procedure, shortened: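 Male Hartley guinea pigs, 8–12 per group, were passively sensitized ip with 1 mL IgG-like anti-ovalbumin antiserum. After 24 h they were urethane-anesthetized, ventilated and given gallamine. Compound was given orally 1 h before ovalbumin challenge (5 mg/kg iv). Konzett–Rössler overflow was read as % inhibition versus controls at 5 min after challenge.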

[4] = biological target: T2, Muscarinic acetylcholine receptor M1 (Rattus norvegicus) (UniProt P08482); experiment: Binding affinity for Muscarinic acetylcholine receptor M1 from rat striatum, using [3H]quinuclidinyl benzilate as radioligand at 10 uM.
T2 sequence (whole entry): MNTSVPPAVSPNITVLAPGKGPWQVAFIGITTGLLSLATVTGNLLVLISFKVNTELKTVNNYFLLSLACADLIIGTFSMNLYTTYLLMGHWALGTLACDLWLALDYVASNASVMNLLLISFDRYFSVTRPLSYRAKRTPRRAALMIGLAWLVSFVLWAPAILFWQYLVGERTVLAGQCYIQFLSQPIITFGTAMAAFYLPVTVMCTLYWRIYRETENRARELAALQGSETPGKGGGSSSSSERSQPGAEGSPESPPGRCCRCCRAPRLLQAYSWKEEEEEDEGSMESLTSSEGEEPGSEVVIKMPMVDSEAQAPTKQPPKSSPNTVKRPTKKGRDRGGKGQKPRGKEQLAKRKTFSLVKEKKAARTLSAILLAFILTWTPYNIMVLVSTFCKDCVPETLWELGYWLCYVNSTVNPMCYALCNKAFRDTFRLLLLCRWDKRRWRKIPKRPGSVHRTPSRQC
Procedure, shortened: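 Rat striatum was homogenized in water and diluted to 200 volumes in 50 mM Na/K phosphate, pH 7.4. Nonspecific binding was defined with 1 μM unlabeled dexetimide. Bound ligand was collected by GF/B filtration with three ice-cold buffer washes and counted by scintillation.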

[5] = biological target: T2, Muscarinic acetylcholine receptor M1 (Rattus norvegicus); experiment: The compound was tested in vitro for binding affinity against muscarinic acetylcholine Muscarinic acetylcholine receptor M1 from rat striatum, using [3H]quinuclidinyl benzilate as radioligand at 10 uM.
Procedure, shortened: (§3)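 Rat striatum was homogenized in water and diluted to 200 volumes in 50 mM Na/K phosphate, pH 7.4. Tissue (5 mg wet weight) was incubated with 1.26 nM [3H]quinuclidinyl benzilate for 60 min at 37 °C. Nonspecific binding was defined with 1 μM unlabeled dexetimide. Bound ligand was collected by GF/B filtration with three ice-cold buffer washes and counted by scintillation.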

[6] = biological target: Histamine H1 receptor (Cavia porcellus) (UniProt P31389); experiment: (§4) The compound was tested in vitro for binding affinity against histamine H1 receptor from guinea pig cerebellum, using [3H]pyrilamine as radioligand at 0.1 uM; assay type: tissue-based; procedure, shortened: as §2
Histamine H1 receptor [7] = biological target: T1, Histamine H1 receptor; experiment: as §4; assay type: tissue-based
Procedure, shortened: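 Male Hartley guinea-pig cerebellum membranes (washed twice, 35000–35500g) in 50 mM Na/K phosphate, pH 7.5. Nonspecific binding was set with 1 μM astemizole. Bound ligand was collected by GF/C filtration with three ice-cold washes and counted by liquid scintillation.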

[8] = biological target: T2, Muscarinic acetylcholine receptor M1 (Rattus norvegicus); experiment: The compound was tested in vitro for binding affinity Muscarinic acetylcholine receptor M1 from rat striatum, using [3H]quinuclidinyl benzilate as radioligand at 10 uM.; procedure, shortened: as §3
Rattus norvegicus [9] = experiment: The compound at 1 mg/kg was tested in vivo for inhibitory effect on 48-h homologous passive cutaneous anaphylaxis (PCA) in rats administered perorally
Rattus norvegicus [10] = experiment: The compound at 10 uM was tested in vivo for inhibitory effect on 48-h homologous passive cutaneous anaphylaxis (PCA) in rats administered perorally; assay type: functional; details: in the assay text read “at 10 mg/kg” for “at 10 uM”; procedure, shortened: as §1

T1 sequence (P31389 whole entry): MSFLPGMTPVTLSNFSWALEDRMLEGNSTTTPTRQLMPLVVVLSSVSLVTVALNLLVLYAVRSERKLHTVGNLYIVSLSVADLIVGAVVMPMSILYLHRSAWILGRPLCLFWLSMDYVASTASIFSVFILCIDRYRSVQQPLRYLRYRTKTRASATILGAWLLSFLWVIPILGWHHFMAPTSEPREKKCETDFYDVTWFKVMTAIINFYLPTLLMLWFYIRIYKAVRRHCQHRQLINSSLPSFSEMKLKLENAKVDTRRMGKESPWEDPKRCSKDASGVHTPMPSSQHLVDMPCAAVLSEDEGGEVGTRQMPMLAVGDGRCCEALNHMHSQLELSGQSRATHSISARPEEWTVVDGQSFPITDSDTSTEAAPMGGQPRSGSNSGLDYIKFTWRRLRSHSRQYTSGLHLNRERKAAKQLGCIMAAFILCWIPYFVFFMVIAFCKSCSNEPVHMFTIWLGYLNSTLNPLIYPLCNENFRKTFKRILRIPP
Sequence of Histamine H1 receptor (Cavia porcellus) (P31389 whole entry): as above

SMILES	Ki (Histamine H1 receptor [2]) [nM]	ED50 (Rattus norvegicus [3]) [mg/kg]	ED50 (Cavia porcellus) [mg/kg]	inhibition [4] [%]	inhibition in vivo at 0.03 mg/kg (Cavia porcellus) [%]	other results
Cc1ccc2c(c1)/C(=C/CCN(C)C)c1ccccc1CO2.O=C(O)/C=C/C(=O)O	0.13					Inhibition (Rattus norvegicus [1]): 20%
CN1CCC(=C2c3ccccc3CC(=O)c3sccc32)CC1 [KETOTIFEN]		4.8	0.009	55		
CC(C)O.O=C(O)c1ccc2c(c1)/C(=C\CCN1CCOCC1)c1ccccc1CO2					-1	inhibition [5]: -2%; Inhibition (Rattus norvegicus [1]): 74%; inhibition [6]: 24%
O=C(O)c1ccc2c(c1)/C(=C\CCN1CCSCC1)c1ccccc1CO2	7.6			27	27	Inhibition (Rattus norvegicus [1]): 60%
CN(C)CC/C=C1\c2ccccc2COc2ccc(CCO)cc21	0.48	0.14	0.0059	72		
CN(C)CCC/C=C1/c2ccccc2COc2ccc(C(=O)O)cc21		1.2		2	11	Ki (Histamine H1 receptor [7]): 5.8 nM
CN1CCN(C/C=C2\c3ccccc3COc3ccc(CC(=O)O)cc32)CC1.O=C(O)/C=C/C(=O)O						inhibition [5]: 3%; Inhibition (Rattus norvegicus [1]): 44%; inhibition [6]: 29%
CN(C)CCSC1c2ccccc2COc2ccc(C(=O)O)cc21.Cl (configuration not stated)	14	0.92	0.029			inhibition [5]: 7%
CN(C)CC/C=C1/c2ccccc2COc2ccc(C(=O)O)cc21	20	0.25	0.053	1		
CN(C)CC/C=C1\c2ccccc2COc2ccc(C(=O)O)cc21.O=C(O)/C=C/C(=O)O	4.2	0.74	0.021	5		
CN(C)CC/C=C1/c2ccccc2COc2ccc(CCC(=O)O)cc21		0.32	0.015			Ki (Histamine H1 receptor [7]): 15 nM; inhibition [8]: 2%
CCN(CC)CC/C=C1/c2ccccc2COc2ccc(C(=O)O)cc21.O=C(O)/C=C/C(=O)O	10	0.12		3	19	
CN(C)C/C=C1\c2ccccc2COc2ccc(CC(=O)O)cc21		0.077	0.018			Ki (Histamine H1 receptor [7]): 11 nM; inhibition [8]: 1%
CN(C)C/C=C1\c2ccccc2COc2ccc(C(=O)O)cc21.O=C(O)/C=C/C(=O)O	12			-2	28	Inhibition (Rattus norvegicus [9]): 19%
CN(C)CCC/C=C1\c2ccccc2COc2ccc(C(=O)O)cc21	6.3	1.2		12	1.4	
O=C(O)/C=C/C(=O)O.O=C(O)c1ccc2c(c1)/C(=C\CCN1CCCC1)c1ccccc1CO2	5			3	8.7	Inhibition (Rattus norvegicus [10]): 53%
CN(C)CC/C=C(/c1ccccc1)c1cccc(C(=O)O)c1				4		inhibition [6]: 10%
CN1CCN(C/C=C2\c3ccccc3COc3ccc(C(=O)O)cc32)CC1.O=C(O)/C=C/C(=O)O						inhibition [5]: 2%; Inhibition (Rattus norvegicus [9]): 10%; inhibition [6]: 0%
CN(C)CC/C=C1/c2ccccc2COc2ccc(CCO)cc21		0.12		80		Ki (Histamine H1 receptor [7]): 0.63 nM
CN(C)CC/C=C1/c2ccccc2COc2ccc(CC(=O)O)cc21.Cl [OLOPATADINE HYDROCHLORIDE]	16	0.049	0.03	3		
O=C(O)/C=C/C(=O)O.O=C(O)c1ccc2c(c1)/C(=C/CN1CCSCC1)c1ccccc1CO2						inhibition [5]: 3%; Inhibition (Rattus norvegicus [10]): 24%; inhibition [6]: 30%
CN(C)CCC/C=C1/c2ccccc2COc2ccc(CC(=O)O)cc21	4.6			2	60	Inhibition (Rattus norvegicus [1]): 55%
CN(C)CC/C=C1/c2ccccc2COc2cc(C(=O)O)ccc21	24			-1		Inhibition (Rattus norvegicus [9]): 19%
CN(C)CC/C=C1\c2ccccc2COc2ccc(CCC(=O)O)cc21	4.2	0.26	0.0064	5		
CN(C)CC/C=C1\c2ccccc2COc2ccc(CC(=O)O)cc21	5.2	0.021	0.0041	-1		
CN(C)CC/C=C1/c2ccccc2COc2ccc(/C=C/C(=O)O)cc21.O=C(O)/C=C/C(=O)O	29	1		-1	1.1	
O=C(O)/C=C/C(=O)O.O=C(O)c1ccc2c(c1)/C(=C/CN1CCOCC1)c1ccccc1CO2						inhibition [5]: 2%; Inhibition (Rattus norvegicus [9]): 12%; inhibition [6]: 19%

Reference: ChEMBL document CHEMBL1126065, “Synthesis and antiallergic activity of 11-(aminoalkylidene)-6,11-dihydrodibenz[b,e]oxepin derivatives” (J Med Chem, 1992)
